Test results: ChEMBL document CHEMBL2417469, “Synthesis of novel analogs of 2-pyrazoline obtained from [(7-chloroquinolin-4-yl)amino]chalcones and hydrazine as potential antitumor and antimalarial agents” (Eur J Med Chem, 2013)

What was measured:
Assay type in all cases: functional
[1] = test system: SW-620; test: Cytotoxicity against human SW620 cells after 48 hrs by SRB assay; settings: SW-620, 48 h
Summary of the method: (§1)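 NCI 60-cell screen. Cells grew 24 h (37 °C, 5% CO2) before compound was added. Compounds were in DMSO and diluted in medium with gentamicin, then tested at five levels (100, 10, 1.0, 0.1, 0.01 µM) with 48 h continuous exposure. Adherent cells were fixed with TCA (10% final) and stained with 0.4% SRB, absorbance read at 515 nm. A time-zero plate was included. LC50 is the concentration giving 50% loss of protein relative to time zero.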

[2] = test system: TK-10; test: Cytotoxicity against human TK10 cells after 48 hrs by SRB assay; settings: TK-10, 48 h; summary of the method: as §1
[3] = test system: DU-145; test: Cytotoxicity against human DU145 cells after 48 hrs by SRB assay; settings: DU-145, 48 h
Summary of the method: (§2)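 NCI 60-cell-line screen. Cells preincubated 24 h at 37 °C, 5% CO2; time-zero plates TCA-fixed. Compounds dissolved in DMSO and tested at five concentrations (100, 10, 1.0, 0.1, 0.01 µM) for 48 h continuous exposure. Adherent cells fixed with cold TCA (10% final), then SRB stained; absorbance at 515 nm. GI50, TGI and LC50 calculated from growth relative to time-zero and untreated controls.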

[4] = test system: SK-MEL-28; test: Cytotoxicity against human SK-MEL-28 cells after 48 hrs by SRB assay; settings: SK-MEL-28, 48 h; summary of the method: as §2
[5] = test system: SNB-75; test: Cytotoxicity against human SNB75 cells after 48 hrs by SRB assay; settings: SNB-75, 48 h; summary of the method: as §1
[6] = test system: Hs-578T; test: Cytotoxicity against human Hs578T cells after 48 hrs by SRB assay; summary of the method: as §2
[7] = test system: NCI-H322M; test: Cytotoxicity against human NCI-H322M cells after 48 hrs by SRB assay; summary of the method: as §2
[8] = Cytotoxicity against human EKVX cells after 48 hrs by SRB assay; summary of the method: as §2
[9] = test system: A498; test: Cytotoxicity against human A498 cells after 48 hrs by SRB assay; settings: A498, 48 h; summary of the method: as §2
[10] = test system: ACHN; test: Cytotoxicity against human ACHN cells after 48 hrs by SRB assay; summary of the method: as §2
[11] = test system: MCF7; test: Cytotoxicity against human MCF7 cells after 48 hrs by SRB assay; settings: MCF7, 48 h; summary of the method: as §2
[12] = test system: OVCAR-3; test: Cytotoxicity against human OVCAR3 cells after 48 hrs by SRB assay; settings: OVCAR-3, 48 h; summary of the method: as §2
[13] = test system: SNB-19; test: Cytotoxicity against human SNB19 cells after 48 hrs by SRB assay; settings: SNB-19, 48 h; summary of the method: as §1
[14] = test system: UO-31; test: Cytotoxicity against human UO31 cells after 48 hrs by SRB assay; settings: UO-31, 48 h; summary of the method: as §1
[15] = test system: MDA-MB-231; test: Cytotoxicity against human MDA-MB-231 cells after 48 hrs by SRB assay; settings: MDA-MB-231, 48 h; summary of the method: as §2
[16] = test system: HOP-62; test: Cytotoxicity against human HOP62 cells after 48 hrs by SRB assay; settings: HOP-62, 48 h; summary of the method: as §2
[17] = test system: HOP-92; test: Cytotoxicity against human HOP92 cells after 48 hrs by SRB assay; settings: HOP-92, 48 h; summary of the method: as §2
[18] = test system: PC-3; test: Cytotoxicity against human PC3 cells after 48 hrs by SRB assay; settings: PC-3, 48 h; summary of the method: as §2
[19] = test system: UACC-257; test: Cytotoxicity against human UACC257 cells after 48 hrs by SRB assay; settings: UACC-257, 48 h; summary of the method: as §1
[20] = test system: OVCAR-4; test: Cytotoxicity against human OVCAR4 cells after 48 hrs by SRB assay; settings: OVCAR-4, 48 h; summary of the method: as §2
[21] = test system: NCI-H23; test: Cytotoxicity against human NCI-H23 cells after 48 hrs by SRB assay; settings: NCI-H23, 48 h; summary of the method: as §2
[22] = test system: HL-60(TB); test: Cytotoxicity against human HL-60(TB) cells after 48 hrs by SRB assay; settings: HL-60, 48 h; summary of the method: as §2
[23] = test system: 786-0; test: Cytotoxicity against human 786-0 cells after 48 hrs by SRB assay; settings: 786-0, 48 h; summary of the method: as §2
[24] = test system: OVCAR-5; test: Cytotoxicity against human OVCAR5 cells after 48 hrs by SRB assay; settings: OVCAR-5, 48 h; summary of the method: as §2
[25] = test system: MOLT-4; test: Cytotoxicity against human MOLT4 cells after 48 hrs by SRB assay; settings: MOLT-4, 48 h; summary of the method: as §2
[26] = read-out: LC50 (the source's name)

With `O=CN1N=C(c2ccc(Nc3ccnc4cc(Cl)ccc34)cc2)CC1c1ccc(Cl)cc1` (centres undefined) the GI50 [1] was 0.48 µM, the LC50 [1] was > 100 µM and the GI50 [2] was 9.57 µM. For the same compound, the LC50 (concentration giving 50% cell loss vs time zero) [2] was > 100 µM, the GI50 [3] was 1.94 µM and the LC50 (concentration killing 50% of cells) [3] was > 100 µM. The GI50 [4] was 0.76 µM, the CC50 [4, 26] was > 100 µM and the GI50 [5] was 0.42 µM. For the same compound, the LC50 (50% net cell kill) [5] was > 100 µM, the GI50 [6] was 3.93 µM and the LC50 (50% net cell kill) [6] was > 100 µM. For the same compound, the GI50 [7] was > 100 µM, the LC50 (50% lethal concentration) [7] was > 100 µM and the LC50 [8] was > 100 µM. The GI50 [9] was > 100 µM, the CC50 [9, 26] was > 100 µM and the GI50 [10] was 1 µM. For the same compound, the CC50 [10, 26] was > 100 µM, the GI50 [11] was 0.48 µM and the CC50 [11, 26] was > 100 µM. The GI50 [12] was 0.35 µM, the LC50 [12] was > 100 µM and the GI50 [13] was 1.92 µM. The LC50 [13] was > 100 µM, the GI50 [14] was 1.3 µM and the LC50 [14] was > 100 µM. The GI50 [15] was 1.43 µM, the LC50 (concentration killing 50% of cells present at time zero) [15] was > 100 µM and the GI50 [16] was 0.86 µM. For the same compound, the LC50 (50% lethal concentration) [16] was > 100 µM, the GI50 [17] was > 100 µM and the LC50 (concentration killing 50% of cells) [17] was > 100 µM. For the same compound, the GI50 [18] was 0.48 µM, the LC50 [18] was > 100 µM and the GI50 [19] was > 100 µM. The LC50 [19] was > 100 µM, the GI50 [20] was 6.48 µM and the LC50 [20] was > 100 µM. The GI50 [21] was 2.77 µM, the CC50 [21, 26] was > 100 µM and the GI50 [22] was 0.38 µM. For the same compound, the CC50 [22, 26] was > 100 µM, the GI50 [23] was 0.91 µM and the LC50 [23] was > 100 µM. The GI50 [24] was 6.46 µM, the LC50 [24] was > 100 µM and the GI50 [25] was 0.53 µM. The LC50 [25] was > 100 µM.
